From PubChem BioAssay
E-sel inducer: induces E-selectin expression in human endothelial cells; HUVEC E-selectin immunofluorescence imaging; normalized: neutral wells 0, TNF-alpha wells 100; actives 0.37% (n = 260,000); P16581; AID 686992; activation, % at 7.58 µM;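 active means mean E-selectin-positive cell signal at least 10% of the positive control, reached in at least 60% of replicates, without over 20% cell loss; inconclusive means no rule given, readout overlaps actives, possibly toxicity-flagged; inactive means the rest, including those meeting only one limit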
Target sequence (P16581 whole entry, looked up): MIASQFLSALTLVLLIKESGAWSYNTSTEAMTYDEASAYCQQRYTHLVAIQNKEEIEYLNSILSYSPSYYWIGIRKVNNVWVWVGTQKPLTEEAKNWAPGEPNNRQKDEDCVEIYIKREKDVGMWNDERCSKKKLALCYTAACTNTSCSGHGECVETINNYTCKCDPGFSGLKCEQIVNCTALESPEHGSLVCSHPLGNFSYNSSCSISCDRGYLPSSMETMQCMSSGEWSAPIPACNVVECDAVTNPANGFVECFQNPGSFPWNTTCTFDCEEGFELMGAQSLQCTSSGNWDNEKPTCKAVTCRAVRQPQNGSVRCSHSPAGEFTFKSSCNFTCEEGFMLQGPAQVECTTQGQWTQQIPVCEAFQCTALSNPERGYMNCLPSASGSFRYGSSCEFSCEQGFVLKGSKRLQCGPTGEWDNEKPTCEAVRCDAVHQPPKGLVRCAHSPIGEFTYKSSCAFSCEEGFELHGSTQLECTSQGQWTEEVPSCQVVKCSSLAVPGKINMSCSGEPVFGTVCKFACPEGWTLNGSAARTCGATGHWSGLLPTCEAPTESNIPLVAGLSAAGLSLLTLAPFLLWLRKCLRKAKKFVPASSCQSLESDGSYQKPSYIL
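assay system = HUVEC, human umbilical vein endothelial cells | input = 3,000 HUVEC seeded per well | medium = EGM-2 growth medium on 0.1% gelatin-coated wells | dosing = one compound dose added by pin transfer | signal = immunofluorescence imaging | read-out basis = % PE-positive cells | control set = TNF-alpha, DMSO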
Xi reactivation: activators of X-chromosome reactivation in mouse fibroblasts. XiGFP mouse fibroblasts, % GFP-positive cells imaging, 3 d; cells co-treated with 5-aza-dC sensitizer; scaled so ellipticine positive control = 100%. actives 0.055% (n = 360,000). activation, % at 7.58 µM. AID 743238;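 active means mean normalized replicate activation at least 10% and every replicate at or above 10%; inconclusive means only one of the two criteria met; inactive means mean below 10% and not all replicates reach 10%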;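 further: 0% = median of on-plate neutral control wells and 100% = ellipticine 6 µM median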
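System: XiGFP fibroblasts, SV40-immortalized. Medium: DMEM plus 5-aza-dC sensitizer. Doses: single point. Timing: 3 d treatment, 15 min room-temperature fixation. Control set: ellipticine 6 µM.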
PglD DTNB: PglD (C. jejuni) enzyme inhibition; purified PglD enzyme, DTNB colorimetric CoA detection; inhibition, % at 12.5 µM; actives 0.098% (n = 360,000); in the data active means inhibition above about 16%, passing the limit was not always enough; inconclusive means no clear call, values can overlap the other calls
FGF22 binding: FGF22 (human) thermal shift binding; Q9HCT0; recombinant FGF22 thermal shift, SYPRO orange fluorescence; percent of sucrose octasulfate shift, DMSO zero; activity (Tm shift, normalised), % at 9.99 µM; actives 1.5% (n = 340,000); AID 651658;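 active means mean Tm shift, scaled 0 neutral to 100 positive control, at about 1.3% or above, every replicate too, limit read from the data; inconclusive means no clear call, values can overlap the other calls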
Target sequence (Q9HCT0 whole entry, looked up): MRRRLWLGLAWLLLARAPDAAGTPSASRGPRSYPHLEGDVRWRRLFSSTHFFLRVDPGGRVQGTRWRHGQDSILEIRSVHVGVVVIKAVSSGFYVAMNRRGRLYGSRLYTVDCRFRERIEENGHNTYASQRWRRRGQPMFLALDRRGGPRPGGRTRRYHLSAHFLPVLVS
DENV2 CPE: DENV2-induced cell death inhibition | actives 1.7% (n = 350,000) | CPE inhibition, % at 9.99 µM | DENV2-infected cells, cytopathic effect rescue, plate reader | AID 651640; in the data active means CPE inhibition above about 20%, passing the limit was not always enough; inconclusive means no clear call, values can overlap the other calls; tested in BHK-21 cells;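 further: 0% = median of neutral control wells and 100% = median of positive control wells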
C2C12 statin: suppressors of simvastatin-induced myotoxicity in C2C12 myotubes; ATP luminescence, 48 h; scaled: DMSO 0, geranylgeraniol control 100; rescue of ATP level, % at 7.49 µM; actives 0.78% (n = 330,000); AID 602340;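 active means mean ATP rescue above about 67%, or every replicate alone reaching that limit, limit read from the data, passing the limit was not always enough; inconclusive means no clear call, values can overlap the other calls; inactive means mean under the limit and some replicate under it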;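 further: myotubes were challenged with 10 µM simvastatin during compound exposure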
* hit, by the source's call; ? = inconclusive; / = not tested or not shown. In the library only some 3.3% were active in any assay of this set; here they are far more common.

SMILES | E-sel inducer | Xi reactivation | PglD DTNB | FGF22 binding | DENV2 CPE | C2C12 statin
COc1ccc(Nc2c(-c3cccc(OC)c3)nc3nc(C)cc(C)n23)cc1 | -0.1 | 0.1 | / | -0.1 | 7.2 | /
COc1cccc(N(CC(=O)NCC2CCCO2)C(=O)CNS(=O)(=O)c2ccccc2)c1 (configuration not stated) | -0.5 | 0.0 | / | 43.6* | -2.9 | /
O=C(Cc1ccccn1)N[C@@H]1CC[C@@H](CC(=O)N2CCCCC2)O[C@@H]1CO | -0.1 | -0.2 | 0.8 | 0.5 | 2.6 | -0.1
CN1CCN(C2=C(NS(=O)(=O)c3cccs3)C(=O)c3ccccc3C2=O)CC1 | -0.2 | 0.4 | 0.3 | 0.1 | -1.9 | /
CC(C)CCn1c2ccccc2c2cc(CC(N)=O)ccc21 | 0.1 | 0.2 | / | 0.1 | 28.7* | /
COc1ccccc1NC(=O)c1ccccc1C(=O)Nc1ccccc1OC | 0.3 | 0.5 | 0.2 | -0.1 | 4.9 | -5.4
C[C@H]1CN([C@@H](C)CO)C(=O)c2cccc(NC(=O)c3ccc(-c4nccs4)cc3)c2O[C@@H]1CN(C)Cc1ccc(-c2ccccc2)cc1 | -0.1 | -0.4 | 0.3 | -0.1 | 75.1* | -10.0
CC(C)NC(=O)N(C)C[C@H]1Oc2c(NC(=O)C3CC3)cccc2C(=O)N([C@@H](C)CO)C[C@H]1C | -0.6 | -0.6 | 8.0 | 0.1 | -3.8 | -18.0
Clc1cc(Br)ccc1OCCOCCN1CCOCC1 | / | / | -4.0 | / | / | -13.7
O=C(Nc1ccccc1F)Nc1ccccc1F | / | 0.3 | 2.2 | 43.7* | -5.3 | -13.2
CCCN1CCN(C(=O)Cn2nc(CC)n3c(cc4sccc43)c2=O)CC1 | 0.1 | 0.3 | -5.4 | 43.6* | 10.2 | -0.1
CNC(=O)C[C@@H]1CC[C@H]2[C@H](COc3ccc(NC(=O)Nc4cc(C)cc(C)c4)cc3C(=O)N2C)O1 | -0.2 | 0.4 | -3.8 | -0.3 | -5.5 | -16.2
CCO[C@@H]1OC(C(=O)N2CCN(Cc3ccc4c(c3)OCO4)CC2)=C[C@H](C)[C@H]1CCCO | 0.1 | -0.6 | 4.5 | 0.5 | 1.9 | 9.5
COc1ccc(CN(C)Cc2nc(Cc3ccccc3Cl)no2)cc1OC | -0.1 | 33.1* | 0.9 | 0.2 | -3.3 | -8.9
CCS(=O)(=O)N1CC2(CN(Cc3cccc(Cl)c3)[C@@H](CO)c3c2c2ccc(OC)cc2n3C)C1 | 0.0 | 0.0 | / | -0.1 | -9.5 | /
O=C(CN1CCOCC1)N1CCCCN2[C@H](CO)[C@@H](c3ccc(C#Cc4ccccc4F)cc3)[C@H]2C1 | -0.3 | 0.3 | 0.8 | -0.6 | 27.2* | -26.7
O=C(CC1CC1)Nc1ccc2c(c1)[C@@H]1C[C@@H](CC(=O)NC3CCCC3)O[C@H](CO)[C@@H]1O2 | 0.0 | 0.4 | 3.5 | 0.1 | -5.7 | -4.6
O=C(COC(=O)c1ccc2ncsc2c1)NCc1ccc(Cl)cc1 | / | 0.0 | 7.4 | 0.2 | 0.0 | -0.3
CN(C)C(=O)c1cccc(-c2ccccc2[C@@H]2[C@@H](C#N)N(C(=O)C3CC3)[C@@H]2CO)c1 | 0.0 | 0.0 | / | 0.0 | 45.6* | /
CCN(CC)C(=O)C1=C(C)N(Cc2ccccc2)C(=O)C(CC(=O)NCCCCc2ccccc2)C1 (configuration not stated) | 0.1 | -0.1 | 0.6 | 43.1* | -10.4 | 1.5
Cc1ccc(C)c(S(=O)(=O)N2CCCCC2CCNC(=O)C(=O)NCc2ccccn2)c1 (configuration not stated) | -0.6 | -0.2 | / | -0.2 | 2.7 | 12.6
Cn1cc(CN(CCO)Cc2cccs2)c(-c2ccccc2F)n1 | / | 0.1 | 0.9 | 42.9* | -1.7 | 2.9
C[C@@H]1CN([C@H](C)CO)C(=O)c2cc(C#Cc3cccc(F)c3)cnc2O[C@@H]1CN(C)C(=O)C1CCCCC1 | 0.2 | -1.3 | -0.7 | -0.3 | -10.1 | -9.4
O=C(O)C1OC(Oc2cc3oc(-c4ccccc4)cc(=O)c3c(O)c2O)C(O)C(O)C1O (configuration not stated) | / | 0.0 | 5.9 | -1.2 | ? | -6.6
CCOC(=O)C1(C)/C(=N/Nc2ccccc2)C(=O)C(=O)N1c1ccccc1 (configuration not stated) | / | / | 1.6 | / | / | 8.4
SMILES | E-sel inducer | Xi reactivation | PglD DTNB | FGF22 binding | DENV2 CPE | C2C12 statin
CC1CN(S(=O)(=O)c2ccc(C(=O)Nc3nc(-c4cc5ccccc5o4)cs3)cc2)CC(C)O1 (configuration not stated) | / | 0.3 | / | 43.9* | -0.4 | /
CCCc1nc2c(C)cc(Br)cn2c1Cc1ccc(OC)cc1C | / | 0.2 | 1.8 | -0.1 | 20.6* | -4.4
COc1ccccc1NC(=O)N[C@@H]1CC[C@@H](CCNS(=O)(=O)c2ccc(Cl)cc2)O[C@H]1CO | 0.0 | 0.1 | -2.4 | -0.1 | 20.3* | -6.4
Cc1noc(C)c1NC(=O)N(C)C[C@H]1Oc2c(NC(=O)Nc3ccc(F)cc3)cccc2C(=O)N([C@H](C)CO)C[C@H]1C | 18.5 | 0.1 | -5.1 | -0.2 | -9.7 | -2.6
COc1cccc(C(=O)N[C@H](C(=O)N2CCC[C@H]2C(=O)NCCc2ccccc2Cl)C2CCCCC2)c1 | 0.0 | 0.1 | / | -0.2 | 28.6* | /
CCCNC(=O)[C@H]1[C@H](CO)[C@H]2Cn3c(cccc3=O)[C@@H]1N2S(=O)(=O)c1ccccc1F | 0.1 | -0.1 | 2.8 | -0.1 | 4.2 | -1.7
CN1CCN(c2nc(-c3ccc(C(C)(C)C)cc3)nc3ccccc23)CC1 | 0.0 | 0.3 | -11.5 | -0.5 | -2.5 | -107.6
CCC(=O)N1CC2(C1)[C@H](c1ccccc1)[C@@H](CO)N2C(=O)c1ccncc1 | 0.3 | 0.3 | / | -0.1 | 23.0* | /
COc1ccc(S(=O)(=O)N(C)C[C@H]2Oc3c(NC(=O)Nc4ccc(C(F)(F)F)cc4)cccc3C(=O)N([C@H](C)CO)C[C@@H]2C)cc1 | / | -0.9 | -3.0 | -0.7 | 20.8* | 7.2
O=C(Cc1ccc([N+](=O)[O-])cc1)Nc1cc(C(F)(F)F)cc(C(F)(F)F)c1 | 0.1 | 0.0 | 2.0 | 0.2 | 13.9 | /
CCCOc1cc(CC(=O)NCc2ccco2)ccc1OC | / | / | 1.8 | / | / | 4.7
Cc1ccc(S(=O)(=O)N2CCN(C(=O)c3cccs3)CC2)cc1C | -3.0 | 0.0 | 3.5 | 0.2 | 13.1 | 118.3*
C[C@@H]1CN([C@@H](C)CO)C(=O)Cc2cc(NC(=O)Cn3cnnn3)ccc2O[C@@H]1CN(C)C(=O)Nc1ccc(F)cc1 | -3.1 | 0.2 | / | / | / | -23.1
CCOc1ncccc1C(=O)OCC(=O)N1CCN(S(=O)(=O)c2ccc(Cl)cc2)CC1 | / | / | 3.3 | / | / | -2.8
